We go through one compound from ChEMBL document CHEMBL4480410, “Targeting the MKK7-JNK (Mitogen-Activated Protein Kinase Kinase 7-c-Jun N-Terminal Kinase) Pathway with Covalent Inhibitors” (J Med Chem, 2019).

Usually inhibition stands for the relative decrease from the control value, in per cent. A low value points to a response near the control. As usually defined, the Papp A→B is the apparent permeability from the apical to the basolateral side of a cell layer. By Papp B→A is commonly meant how fast a substance crosses the layer from the basolateral side. In general, microsomal CLint refers to the rate of metabolic loss divided by the concentration.

The target of data set [1] is Tyrosine-protein kinase Blk (Homo sapiens) (UniProt P51451). The data set can be described thus: Inhibition of BLK (unknown origin) at 1 uM by proQinase-based assay relative to control.
Chain of Tyrosine-protein kinase Blk (Homo sapiens) (P51451 2-505 limits assumed): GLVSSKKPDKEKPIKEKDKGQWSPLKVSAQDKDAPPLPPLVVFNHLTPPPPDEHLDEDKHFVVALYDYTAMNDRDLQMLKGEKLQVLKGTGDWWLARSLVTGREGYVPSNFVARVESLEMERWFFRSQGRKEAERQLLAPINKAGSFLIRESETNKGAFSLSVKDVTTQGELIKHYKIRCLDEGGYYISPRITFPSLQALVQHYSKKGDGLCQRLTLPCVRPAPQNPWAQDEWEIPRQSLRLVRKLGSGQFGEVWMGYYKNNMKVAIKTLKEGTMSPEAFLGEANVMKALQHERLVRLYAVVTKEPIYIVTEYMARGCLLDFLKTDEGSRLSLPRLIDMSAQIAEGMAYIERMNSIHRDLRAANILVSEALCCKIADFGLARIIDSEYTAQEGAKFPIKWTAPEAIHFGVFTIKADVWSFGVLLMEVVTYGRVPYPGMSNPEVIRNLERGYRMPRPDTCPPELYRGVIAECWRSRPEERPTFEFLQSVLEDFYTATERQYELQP
Data set [2] concerns the target T1, Cytoplasmic tyrosine-protein kinase BMX (Homo sapiens) (UniProt P51813).
T1 sequence (whole entry): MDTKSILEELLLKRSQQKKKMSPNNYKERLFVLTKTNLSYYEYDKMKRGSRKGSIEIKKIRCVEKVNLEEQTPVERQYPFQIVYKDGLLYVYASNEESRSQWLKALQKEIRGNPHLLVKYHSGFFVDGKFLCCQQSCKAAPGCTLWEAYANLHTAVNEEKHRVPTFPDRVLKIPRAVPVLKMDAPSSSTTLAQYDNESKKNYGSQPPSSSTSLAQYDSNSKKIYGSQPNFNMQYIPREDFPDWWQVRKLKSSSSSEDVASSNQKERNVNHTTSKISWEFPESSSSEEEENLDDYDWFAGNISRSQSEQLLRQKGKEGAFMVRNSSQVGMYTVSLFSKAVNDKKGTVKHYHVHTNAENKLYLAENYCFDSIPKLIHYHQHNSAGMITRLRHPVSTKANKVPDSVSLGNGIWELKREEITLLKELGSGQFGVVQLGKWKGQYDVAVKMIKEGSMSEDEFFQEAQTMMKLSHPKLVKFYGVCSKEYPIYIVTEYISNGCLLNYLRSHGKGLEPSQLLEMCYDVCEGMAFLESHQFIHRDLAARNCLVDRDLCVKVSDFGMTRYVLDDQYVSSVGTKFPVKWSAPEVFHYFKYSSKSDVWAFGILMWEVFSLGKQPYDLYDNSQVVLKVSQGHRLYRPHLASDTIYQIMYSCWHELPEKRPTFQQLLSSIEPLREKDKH
The data set can be described thus: Inhibition of BMX (unknown origin) at 1 uM by proQinase-based assay relative to control.

Data set [3] deals with T2, Tyrosine-protein kinase JAK3 (Homo sapiens) (UniProt P52333).
T2 sequence (whole entry): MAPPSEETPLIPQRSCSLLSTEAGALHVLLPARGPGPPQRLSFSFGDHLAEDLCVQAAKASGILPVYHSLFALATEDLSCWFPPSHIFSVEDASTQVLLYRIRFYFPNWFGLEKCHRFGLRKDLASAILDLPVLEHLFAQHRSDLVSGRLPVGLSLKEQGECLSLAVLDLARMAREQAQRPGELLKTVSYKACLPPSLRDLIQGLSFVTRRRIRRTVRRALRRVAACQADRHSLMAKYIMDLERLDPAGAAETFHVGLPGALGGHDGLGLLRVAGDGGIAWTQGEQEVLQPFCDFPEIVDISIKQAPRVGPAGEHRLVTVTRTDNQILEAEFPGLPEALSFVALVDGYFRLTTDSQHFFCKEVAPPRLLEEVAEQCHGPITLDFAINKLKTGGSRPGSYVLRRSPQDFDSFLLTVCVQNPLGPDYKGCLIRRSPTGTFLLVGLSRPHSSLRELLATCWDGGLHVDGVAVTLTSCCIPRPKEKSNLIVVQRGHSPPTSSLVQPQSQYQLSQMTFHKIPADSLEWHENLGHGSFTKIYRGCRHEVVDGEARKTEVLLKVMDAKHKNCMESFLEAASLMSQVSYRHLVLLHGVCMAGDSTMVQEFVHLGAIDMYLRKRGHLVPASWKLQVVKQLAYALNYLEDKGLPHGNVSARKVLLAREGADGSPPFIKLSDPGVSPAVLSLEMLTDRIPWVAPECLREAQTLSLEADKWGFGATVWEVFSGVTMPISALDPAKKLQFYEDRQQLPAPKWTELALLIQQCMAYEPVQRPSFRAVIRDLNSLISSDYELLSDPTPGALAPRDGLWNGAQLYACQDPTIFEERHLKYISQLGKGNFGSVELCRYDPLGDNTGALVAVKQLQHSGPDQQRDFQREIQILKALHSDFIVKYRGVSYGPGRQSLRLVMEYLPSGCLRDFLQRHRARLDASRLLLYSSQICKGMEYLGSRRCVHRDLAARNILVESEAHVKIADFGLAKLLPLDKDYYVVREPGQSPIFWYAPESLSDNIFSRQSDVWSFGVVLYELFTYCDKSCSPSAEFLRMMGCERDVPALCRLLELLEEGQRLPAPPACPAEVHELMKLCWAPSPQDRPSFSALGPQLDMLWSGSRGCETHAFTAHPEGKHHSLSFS
The data set can be described thus: Inhibition of JAK3 (unknown origin) at 1 uM by proQinase-based assay relative to control.

Data set [4] is described as follows: Apparent permeability across apical to basolateral side in human Caco2 cells at 5 uM after 2 hrs by transwell membrane based assay. Type of data set: ADME, cell-based. Particulars: Caco-2. An outline of the steps: (§1)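 10 mM DMSO stock diluted to 5 µM final in HBSS pH 7.4; 2 h at 37 °C, 5% CO2 on Caco-2 monolayers grown 21 days on transwell membranes.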
Data set [5] can be described thus: Apparent permeability across basolateral to apical side in human Caco2 cells at 5 uM after 2 hrs by transwell membrane based assay. Type of data set: ADME, cell-based, Caco-2. Conditions: Caco-2. An outline of the steps: as §1
Background: Passage across Caco-2 layers is used to estimate intestinal permeability.

The nature of data set [6]: Apparent permeability across basolateral to apical side in MDCK2-MDR1 cells at 10 uM after 2 hrs by transwell membrane based assay. Type of data set: ADME, cell-based, Canis lupus familiaris. Particulars: dog, MDCK-MDR1. An outline of the steps:
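Compound at 10 µM in HBSS added to apical or basolateral side of MDCKII-MDR1 monolayer, 2 h at 37 °C. Both sides quantified by LC-MS/MS; Papp A–B or B–A from receiver concentration and volume, time, membrane area and initial donor concentration.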

A short description of data set [7]: Protein binding in human plasma at 5 uM after 6 hrs by LC/MS analysis. Format: ADME, cell-free. Particulars: read-out: PPB (converted). An outline of the steps:
(§2)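 Equilibrium dialysis of plasma with compound at 5 µM, 6 h at 37 °C; final compound concentrations determined by LC/MS to give percent bound.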

A short description of data set [8]: Protein binding in mouse plasma at 5 uM after 6 hrs by LC/MS analysis. Format: ADME, cell-free. Particulars: read-out: PPB (converted). An outline of the steps: as §2
A further data set is described as follows: in vitro. Conditions: human, liver microsomes.

SMILES strings stand for the structures.

As to `C=CC(=O)N1CCC[C@@H](n2nc(-c3cn(-c4ccc(C(C)=O)cc4)nn3)c3c(N)ncnc32)C1`, the inhibition in data set [1], in data set [2] and in data set [3] was above 50% in each case. The Papp A→B at 2 h, 5 µM in data set [4] amounted to 200 nm/s. In addition, in data set [5], the Papp B→A at 2 h, 5 µM was 130 nm/s. Besides, in data set [6], the Papp B→A at 2 h, 10 µM was 40 nm/s. Besides, the fraction unbound at 6 h, 5 µM in data set [7] is 0.04; in data set [8], 0.073. In “in vitro”, this compound yielded a microsomal CLint at 1 h, 3 µM of 154 µL/min/mg.
